{
  "source": "ChEMBL document CHEMBL1139326",
  "about": "“The design, synthesis, and antiviral activity of 4'-azidocytidine analogues against hepatitis C virus replication: the discovery of 4'-azidoarabinocytidine” (J Med Chem, 2009)",
  "key": {"Hepatitis C virus": {"system": "Hepatitis C virus", "assay": "Antiviral activity against Hepatitis C virus infected human 2209-23 cells by genotype 1b replicon assay", "assay_type": "functional, organism-based, Hepacivirus hominis"}, "[1]": {"assay": "Antiproliferative activity against human 2209-23 cells by [3H]thymidine incorporation scintillation proximity assay", "assay_type": "functional, cell-based", "procedure,_shortened": "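Cell proliferation was read as uptake of tritiated thymidine into cellular DNA, quantified by scintillation proximity, and reported as an IC50. It served to flag possible loss of selectivity against human polymerases.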"}, "[2]": {"assay": "Cytotoxicity against human 2209-23 cells by WST1 cell ciability assay", "assay_type": "cell-based"}},
  "note": "pIC50: −log10 of the molar value.",
  "data": [
    {"molecule": "C[C@]1(O)[C@H](n2ccc(N)nc2=O)O[C@@](CO)(N=[N+]=[N-])[C@H]1O", "values": [
      {"measurement": "pIC50", "setting": "Hepatitis C virus", "result": "< 4.00"}
    ]},
    {"molecule": "[N-]=[N+]=N[C@@]1(CO)C[C@@H](O)[C@H](n2ccc(N)nc2=O)O1", "values": [
      {"measurement": "pIC50", "setting": "Hepatitis C virus", "result": "< 4.00"}
    ]},
    {"molecule": "C[C@@]1(O)[C@H](n2ccc(N)nc2=O)O[C@@](CO)(N=[N+]=[N-])[C@H]1O", "values": [
      {"measurement": "pIC50", "setting": "Hepatitis C virus", "result": "< 4.00"}
    ]},
    {"molecule": "[N-]=[N+]=N[C@]1(CO)O[C@@H](n2ccc(N)nc2=O)[C@@H](O)[C@@H]1O", "values": [
      {"measurement": "pIC50", "setting": "Hepatitis C virus", "result": 6.77},
      {"measurement": "pIC50", "setting": "[1]", "result": "< 4.00"}
    ]},
    {"molecule": "[N-]=[N+]=N[C@]1(CO)O[C@@H](n2ccc(N)nc2=O)[C@H](O)[C@H]1O", "values": [
      {"measurement": "pIC50", "setting": "Hepatitis C virus", "result": 4.56}
    ]},
    {"molecule": "[N-]=[N+]=N[C@]1(CO)O[C@@H](n2ccc(N)nc2=O)[C@H](O)[C@@H]1O", "note": "[4'-AZIDOCYTIDINE]", "values": [
      {"measurement": "pIC50", "setting": "[1]", "result": "< 4.00"}
    ]},
    {"molecule": "Nc1ccn([C@@H]2O[C@H](CO)[C@@H](O)[C@@H]2O)c(=O)n1", "note": "[CYTARABINE]", "values": [
      {"measurement": "pIC50", "setting": "Hepatitis C virus", "result": 7.70},
      {"measurement": "CC50", "setting": "[2]", "result": "< 100", "unit": "µM"},
      {"measurement": "pIC50", "setting": "[1]", "result": 7.54}
    ]}
  ]
}
